Key:
[1] = Compound was tested for its ability to displace [3H]WB-4101 form alpha-1 adrenergic receptor site in guinea pig cerebral cortical membranes.; parameters: species or system Cavia porcellus
In short: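 Guinea pig (male Hartley) cerebral cortex membranes in 50 mM Tris-HCl pH 7.4, ~0.9–1.2 mg protein/mL. […] Ki from IC50 by Cheng-Prusoff; 3–5 experiments or one in triplicate.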

[2] = species on record: Cavia porcellus; experiment: Stimulation of [3H]phosphatidylinositol turnover in synaptoneurosomes at a concentration of 100 uM; assay type: functional
In short: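 Nonfiltered guinea pig cortical synaptoneurosomes prelabeled 60 min at 37 °C with 1 μM [3H]inositol in Krebs–Henseleit buffer under O2/CO2 (95:5). Washed, resuspended with 10 mM LiCl (~1 mg protein/tube). Agonist at 100 μM, 90 min at 37 °C. Stopped by centrifugation, TCA extraction; [3H]inositol phosphates measured in supernatant.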

[3] = Compound was tested for its ability to displace [3H]-prazosin form alpha-1 adrenergic receptor site in guinea pig cerebral cortical membranes.; parameters: species or system Cavia porcellus
In short: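 Guinea pig (male Hartley) cerebral cortex membranes, homogenised and washed in 50 mM Tris-HCl pH 7.4, ~0.9–1.2 mg protein/mL. 0.5 nM [3H]prazosin (Kd 0.5 nM), 30 min at 30 °C; nonspecific with 10 μM phentolamine. Ki from IC50 by Cheng-Prusoff; 3–5 experiments or one in triplicate.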

[4] = biological target: T1, Adrenergic receptor alpha-2 (Homo sapiens, UniProt P08913+P18825+P18089); experiment: (§1) Compound was tested for its ability to displace [3H]clonidine form alpha-2 adrenergic receptor site in guinea pig cerebral cortical membranes.; parameters: species or system Cavia porcellus; conditions: target entry is the homologue from another species
T1 sequence (P08913 whole entry): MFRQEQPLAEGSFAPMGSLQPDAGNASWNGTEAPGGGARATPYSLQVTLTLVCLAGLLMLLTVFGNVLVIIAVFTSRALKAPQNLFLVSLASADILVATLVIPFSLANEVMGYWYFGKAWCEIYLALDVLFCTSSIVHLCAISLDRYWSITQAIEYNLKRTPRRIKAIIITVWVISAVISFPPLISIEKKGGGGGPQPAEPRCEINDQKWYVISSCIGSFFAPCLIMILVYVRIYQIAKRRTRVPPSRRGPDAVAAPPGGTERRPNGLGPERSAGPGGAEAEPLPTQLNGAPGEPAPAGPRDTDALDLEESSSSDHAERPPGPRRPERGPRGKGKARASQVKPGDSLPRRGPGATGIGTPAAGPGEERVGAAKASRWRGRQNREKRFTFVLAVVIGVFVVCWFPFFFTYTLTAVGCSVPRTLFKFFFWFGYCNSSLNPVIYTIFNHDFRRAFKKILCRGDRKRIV
T1 sequence (P18825 whole entry): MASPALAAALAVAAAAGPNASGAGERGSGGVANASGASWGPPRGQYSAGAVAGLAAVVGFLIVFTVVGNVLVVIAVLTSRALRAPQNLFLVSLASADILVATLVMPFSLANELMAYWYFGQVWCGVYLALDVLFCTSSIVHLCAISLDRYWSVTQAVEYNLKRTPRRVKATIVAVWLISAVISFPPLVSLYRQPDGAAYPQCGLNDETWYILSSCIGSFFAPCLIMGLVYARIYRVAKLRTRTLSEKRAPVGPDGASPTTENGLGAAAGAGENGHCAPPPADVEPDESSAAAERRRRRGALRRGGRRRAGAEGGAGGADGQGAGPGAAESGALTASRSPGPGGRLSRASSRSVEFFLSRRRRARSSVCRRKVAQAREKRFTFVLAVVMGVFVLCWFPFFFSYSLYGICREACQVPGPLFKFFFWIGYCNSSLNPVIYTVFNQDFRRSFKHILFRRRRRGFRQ
T1 sequence (P18089 whole entry): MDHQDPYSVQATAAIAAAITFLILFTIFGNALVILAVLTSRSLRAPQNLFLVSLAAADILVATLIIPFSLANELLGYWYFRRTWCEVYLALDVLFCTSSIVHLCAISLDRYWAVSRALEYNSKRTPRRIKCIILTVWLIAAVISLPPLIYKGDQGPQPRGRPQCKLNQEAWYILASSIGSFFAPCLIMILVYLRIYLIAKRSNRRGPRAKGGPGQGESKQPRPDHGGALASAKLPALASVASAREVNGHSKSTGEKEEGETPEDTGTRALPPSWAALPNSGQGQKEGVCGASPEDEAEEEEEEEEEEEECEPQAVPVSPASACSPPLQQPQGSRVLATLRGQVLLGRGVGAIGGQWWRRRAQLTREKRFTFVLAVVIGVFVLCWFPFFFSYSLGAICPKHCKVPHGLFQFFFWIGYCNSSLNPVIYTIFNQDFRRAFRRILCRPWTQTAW
In short: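 Guinea pig (male Hartley) cerebral cortex membranes in 50 mM Tris-HCl pH 7.4. Ki from IC50 by Cheng-Prusoff; 3–5 experiments or one in triplicate.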

[5] = species on record: Cavia porcellus; experiment: Compound was evaluated for its agonist potency by measurement of potentiation of 2-chloroadenosine stimulation of cyclic AMP accumulation in guinea pig cerebral cortical synaptoneurosomal preparations.; assay type: functional
[6] = species on record: Cavia porcellus; experiment: Compound was evaluated for its agonist potency by measurement of contraction of guinea pig aortic strips; assay type: functional; conditions: Aorta
In short: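 Cumulative concentration-response, 3–200 μM in 2–3-fold steps. Isometric tension recorded; EC50 = concentration giving half of maximal contraction to supramaximal (-)-NE (30–50 μM), measured before and after each curve.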

[7] = biological target: T1, Adrenergic receptor alpha-2; experiment: as §1; parameters: species or system Cavia porcellus; conditions: target entry is the homologue from another species; remark: listed apart in the source
In short: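 Guinea pig (male Hartley) cerebral cortex membranes in 50 mM Tris-HCl pH 7.4. […] Ki from IC50 by Cheng-Prusoff; 3–5 experiments or one in triplicate.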

Row | Compound | Ki [1] | Control [2] | Ki [3] | Ki [4] | EC50 [5] | EC50 [6] | Ki [7]
1 | CNCC(O)c1cccc(O)c1F (racemic) | 6.6 µM | 134% | 17 µM | 1.2 µM | 40 µM | 105 µM | –
2 | CNCC(O)c1cc(O)ccc1F (racemic) | 1.3 µM | 162% | 2.1 µM | – | 4 µM | 11 µM | 0.23 µM
3 | CNCC(O)c1ccc(F)c(O)c1 (racemic) | 3.7 µM | 136% | 10 µM | – | 35 µM | 39 µM | 1 µM
4 | CNC[C@H](O)c1cccc(O)c1 [PHENYLEPHRINE] | 2.5 µM | 161% | – | – | 26 µM | 27 µM | –
